Values after ≈ are worked out from the molar mass of the structure shown. Active and inactive are the calls of the source. The calls are words filed in the database; no cut-off is given here.

Data set [1] addresses T1, DCN1-like protein 1 (Homo sapiens, UniProt Q96GG9). Nature of the data set: Inhibition of DCN1-mediated CUL3 neddylation in human H2170 cells assessed as increase in NRF2 level at 10 uM after 16 hrs by Western blot analysis. The class given is cell-based. The gist of the method:
(§1)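 H2170 cells exposed to compound for 16 h, then lysed in Triton X-100 or RIPA buffer with phosphatase inhibitors. Neddylated and unneddylated cullins, NRF2 and CDT1 read by Western blot on whole-cell lysate, with GAPDH as loading control.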
(Immunoblotting shows a protein as a band on a membrane.)
Target sequence in this assay (Q96GG9 whole entry, looked up): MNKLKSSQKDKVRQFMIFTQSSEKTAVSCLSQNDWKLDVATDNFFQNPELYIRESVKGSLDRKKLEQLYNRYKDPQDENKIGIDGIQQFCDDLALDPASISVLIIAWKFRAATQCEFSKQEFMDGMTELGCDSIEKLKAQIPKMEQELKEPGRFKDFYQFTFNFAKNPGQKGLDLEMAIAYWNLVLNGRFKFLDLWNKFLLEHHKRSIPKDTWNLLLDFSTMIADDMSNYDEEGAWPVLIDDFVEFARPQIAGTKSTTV

The target of data set [2] is T1, DCN1-like protein 1. Put plainly: Inhibition of DCN1 interaction with UBC12 protein in human H2170 cell lysate at 20 uM after 3 hrs by immunoprecipitation assay. The gist of the method:
(§2)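 Endogenous DCN1 pulled down from precleared lysates of treated cells with DCN1 antibody for 3 h, then protein A&G beads at 4 °C overnight with rotation. Beads washed three times in lysis buffer, complexes resolved by SDS−PAGE and immunoblotted.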
Target sequence in this assay (Q96GG9 whole entry, looked up): as above

In data set [3] the target is T1, DCN1-like protein 1. Nature of the data set: Inhibition of DCN1-mediated CUL3 neddylation in human H2170 cells at 10 uM after 16 hrs by Western blot analysis. The class given is cell-based. The gist of the method:
as §1
Target sequence in this assay (Q96GG9 whole entry, looked up): as above

In data set [4] the target is T1, DCN1-like protein 1. Nature of the data set: Inhibition of DCN1-mediated CUL2 neddylation in human SK-MES-1 cells at 10 uM after 16 hrs by Western blot analysis. The class given is cell-based.
Target sequence in this assay (Q96GG9 whole entry, looked up): as above
Data set [5] deals with T1, DCN1-like protein 1. Nature of the data set: Inhibition of DCN1-mediated CUL4B neddylation in human SK-MES-1 cells at 10 uM after 16 hrs by Western blot analysis. The class given is cell-based.
Target sequence in this assay (Q96GG9 whole entry, looked up): as above
The target in data set [6] is T1, DCN1-like protein 1. Put plainly: Inhibition of DCN1-mediated CUL4A neddylation in human SK-MES-1 cells at 10 uM after 16 hrs by Western blot analysis. The class given is cell-based.
Target sequence in this assay (Q96GG9 whole entry, looked up): as above
Data set [7] addresses T1, DCN1-like protein 1. Nature of the data set: Binding affinity to biotin labeled recombinant N-terminal His6-tagged human DCN1 (58 to 259 residues) expressed in Escherichia coli Rosetta2 cells assessed as association rate constant by biolayer interferometry analysis. The gist of the method: (§3)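 Biotinylated DCN1 (1:1 molar biotin reagent, 4 °C 2 h, dialysed) loaded on super streptavidin sensors from 10 μg/mL to 11−12 nm response; blocked streptavidin sensors as reference. Run at 30 °C, 1000 rpm, in PBS with 0.1% BSA, 0.01% Tween-20, 2% DMSO; 10 min baseline wash. kon/koff from 1:1 binding model fits; two independent experiments.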
For orientation: Biolayer interferometry detects binding as a change in optical thickness at a sensor tip.

For data set [8], the target named is T1, DCN1-like protein 1. Put plainly: Inhibition of DCN1-mediated CUL4A neddylation in human H2170 cells at 10 uM after 16 hrs by Western blot analysis. The class given is cell-based. The gist of the method:
as §1

Data set [9] deals with T1, DCN1-like protein 1. Nature of the data set: Inhibition of DCN1-mediated CUL1 neddylation in human H2170 cells at 10 uM after 16 hrs by Western blot analysis. The class given is cell-based. The gist of the method:
as §1

Data set [10] addresses T1, DCN1-like protein 1. Nature of the data set: Inhibition of DCN1-mediated CUL5 neddylation in human H2170 cells at 10 uM after 16 hrs by Western blot analysis. The class given is cell-based. The gist of the method: as §1
For data set [11], the target named is T1, DCN1-like protein 1. Nature of the data set: Inhibition of DCN1-mediated CUL5 neddylation in human SK-MES-1 cells at 10 uM after 16 hrs by Western blot analysis. The class given is cell-based.
Data set [12] has as its target T1, DCN1-like protein 1. Nature of the data set: Inhibition of DCN1-mediated CUL1 neddylation in human SK-MES-1 cells at 10 uM after 16 hrs by Western blot analysis. The class given is cell-based.
For data set [13], the target named is T1, DCN1-like protein 1. Nature of the data set: Inhibition of DCN1-mediated CUL4B neddylation in human H2170 cells at 10 uM after 16 hrs by Western blot analysis. The class given is cell-based. The method in brief:
as §1

In data set [14] the target is T1, DCN1-like protein 1. Nature of the data set: Stabilization of DCN1 in human H2170 cells at 10 uM incubated for 1 hr by cellular thermal shift assay. The class given is cell-based. The method in brief:
(§4)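 H2170 cells (5 × 10^5 per sample) given compound or DMSO for 1 h, washed three times in PBS, resuspended in PBS with protease inhibitor, and heated at 53 °C for 3 min. Three liquid-nitrogen freeze/thaw-on-ice cycles followed. DCN1 in the supernatant read by Western blot, with GAPDH as loading control.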

Data set [15] addresses T1, DCN1-like protein 1. Nature of the data set: Inhibition of DCN1-mediated CUL3 neddylation in human SK-MES-1 cells at 10 uM after 16 hrs by Western blot analysis. The class given is cell-based.
Data set [16] addresses T1, DCN1-like protein 1. Put plainly: Binding affinity to biotin labeled recombinant N-terminal His6-tagged human DCN1 (58 to 259 residues) expressed in Escherichia coli Rosetta2 cells assessed as dissociation rate constant by biolayer interferometry analysis. The gist of the method:
as §3

Data set [17] has as its target T1, DCN1-like protein 1. Nature of the data set: Inhibition of DCN1-mediated CUL2 neddylation in human H2170 cells at 10 uM after 16 hrs by Western blot analysis. The class given is cell-based. The gist of the method: as §1
The target of data set [18] is T1, DCN1-like protein 1. Nature of the data set: Binding affinity to biotin labeled recombinant N-terminal His6-tagged human DCN1 (58 to 259 residues) expressed in Escherichia coli Rosetta2 cells by biolayer interferometry analysis. The gist of the method: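 Recombinant human DCN1 (58–259) was biotinylated at a 1:1 molar ratio in PBS for 2 h at 4 °C, dialyzed, then loaded on super streptavidin sensors from a 10 μg/mL solution. Blocked streptavidin sensors served as reference.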
Target sequence in this assay (Q96GG9 whole entry): as the sequence (Q96GG9 whole entry, looked up) above

Data set [19] in a line: Equilibrium aqueous solubility of the compound in phosphate buffer of pH 7.4 after 24 hrs by shake-flask method. The class given is physicochemical. The method in brief: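 Excess solid was suspended in phosphate buffer pH 7.4, sonicated 30 min, then shaken 24 h at room temperature. Suspensions were centrifuged at 15 000 rpm for 15 min and filtered through 0.45 μm membranes. The saturated concentration was read by UV at each compound's absorption maximum, found by spectrum scan.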

In data set [20] the test system is NCI-H2170. Put plainly: Effect on DCN1 levels in human NCI-H2170 cells at 5 to 10 uM after 24 hrs by Western blot analysis. The class given is functional, cell-based.
Data set [21] concerns the target T1, DCN1-like protein 1. Nature of the data set: Inhibition of DCN1-mediated CUL4B neddylation in human H2170 cells at 0.1 to 10 uM after 16 hrs by Western blot analysis. The class given is cell-based. The method in brief:
as §1

In data set [22] the target is T1, DCN1-like protein 1. Put plainly: Inhibition of DCN1-mediated CUL3 neddylation in human H2170 cells assessed as increase in NRF2 level at 0.1 to 10 uM after 16 hrs by Western blot analysis. The class given is cell-based. The method in brief: as §1
Data set [23] has as its target T1, DCN1-like protein 1. Nature of the data set: Stabilization of DCN1 in human H2170 cells incubated for 1 hr by cellular thermal shift assay. The class given is cell-based. The method in brief:
as §4

Data set [24] addresses T1, DCN1-like protein 1. Nature of the data set: Inhibition of DCN1-mediated CUL4A neddylation in human H2170 cells at 0.1 to 10 uM after 16 hrs by Western blot analysis. The class given is cell-based. The method in brief:
as §1

The target in data set [25] is T1, DCN1-like protein 1. Nature of the data set: Inhibition of DCN1-mediated CUL5 neddylation in human H2170 cells at 0.1 to 10 uM after 16 hrs by Western blot analysis. The class given is cell-based. The method in brief:
as §1

Data set [26] deals with NCI-H2170. Nature of the data set: Effect on UBC12 levels in human NCI-H2170 cells at 5 to 10 uM after 24 hrs by Western blot analysis. The class given is functional, cell-based.
In data set [27] the target is T1, DCN1-like protein 1. Put plainly: Inhibition of DCN1-mediated CUL4A neddylation in human H2170 cells assessed as increase in CDT1 level at 0.1 to 10 uM after 16 hrs by Western blot analysis. The class given is cell-based. The gist of the method:
as §1

In data set [28] the target is T1, DCN1-like protein 1. Put plainly: Inhibition of DCN1-mediated CUL2 neddylation in human H2170 cells at 0.1 to 10 uM after 16 hrs by Western blot analysis. The class given is cell-based. The gist of the method: as §1
For data set [29], the target named is T1, DCN1-like protein 1. Nature of the data set: Inhibition of DCN1-mediated CUL3 neddylation in human H2170 cells after 16 hrs by Western blot analysis. The class given is cell-based. The method in brief:
as §1

In data set [30] the target is T1, DCN1-like protein 1. Put plainly: Inhibition of DCN1-mediated CUL3 neddylation in human SK-MES-1 cells up to 10 uM after 16 hrs by Western blot analysis. The class given is cell-based.
The target of data set [31] is T1, DCN1-like protein 1. Nature of the data set: Inhibition of DCN1 interaction with UBC12 protein in human H2170 cell lysate after 24 hrs by immunoprecipitation assay. The gist of the method:
as §2

A word on the Kd: it is the concentration at which binding is half-saturated. Consider `CCC(=O)N[C@@H](Cc1nc2ccc(Cl)cc2s1)C(=O)N[C@H](C(=O)N[C@@H](CCCCN)C(=O)N[C@@H]1CCOc2ccccc21)C1CCNCC1`, for which the inhibition entry on DCN1-like protein 1 [1], at DCN1-like protein 1 [2], on DCN1-like protein 1 [3], on DCN1-like protein 1 [4], on DCN1-like protein 1 [5] and at DCN1-like protein 1 [6] was “inactive” throughout. The inhibition result at DCN1-like protein 1 [8], at DCN1-like protein 1 [9], at DCN1-like protein 1 [10], at DCN1-like protein 1 [11], on DCN1-like protein 1 [12] and on DCN1-like protein 1 [13] was “inactive” throughout. The inhibition entry on DCN1-like protein 1 [15] and at DCN1-like protein 1 [17] was “inactive” in each case. The K at DCN1-like protein 1 [7] turned out to be 2.4 ×10³ /M/s; at DCN1-like protein 1 [16] it was 2.6 ×10⁻³ /s. The result at DCN1-like protein 1 [14] was inactive. Further, the Kd on DCN1-like protein 1 [18] came out at 1470 nM.
In general, solubility (thermodynamic) refers to the concentration in solution at equilibrium with solid. `CCC(=O)N[C@@H](Cc1nc2ccc(Cl)cc2s1)C(=O)N[C@H](C(=O)N[C@@H](CCCCN)C(=O)N[C@@H]1CCOc2ccccc21)C1CCOCC1` gave a solubility (thermodynamic) at 24 h in data set [19] of 54 µM (≈ 38.5 µg/mL). Besides, the outcome with NCI-H2170 [20] and in the data set on NCI-H2170 [26] was inactive. The inhibition entry at DCN1-like protein 1 [21], at DCN1-like protein 1 [24], at DCN1-like protein 1 [25], at DCN1-like protein 1 [27] and on DCN1-like protein 1 [28] was “inactive” in each case. Moreover, the K at DCN1-like protein 1 [7] was 2.9 ×10⁵ /M/s; on DCN1-like protein 1 [16], 2 ×10⁻³ /s. Also, the inhibition result on DCN1-like protein 1 [22], at DCN1-like protein 1 [9] and at DCN1-like protein 1 [30] was “Active” in each case. For the same compound, the Activity result on DCN1-like protein 1 [23] is “Dose-dependent effect”. Also, the inhibition result at DCN1-like protein 1 [29] and on DCN1-like protein 1 [31] was “Dose-dependent effect” in each case. Moreover, at DCN1-like protein 1 [18], the Kd amounted to 6.7 nM.

(Values after ChEMBL document CHEMBL4118105, “High-Affinity Peptidomimetic Inhibitors of the DCN1-UBC12 Protein-Protein Interaction” (J Med Chem, 2018).)
